Laboratory results from article PMC4340684 (Bioorganic & medicinal chemistry, 2015).

Legend:
recombinant rat HSL [1] = target: T1, recombinant rat HSL (Rattus norvegicus, UniProt P15304); assay: HSL lipase assay; format: biochemical; settings: for times more potent than the corresponding cis isomer: chain lengths of 12–18 carbon atoms
T1 sequence (P15304 1-768 isoform P15304-2): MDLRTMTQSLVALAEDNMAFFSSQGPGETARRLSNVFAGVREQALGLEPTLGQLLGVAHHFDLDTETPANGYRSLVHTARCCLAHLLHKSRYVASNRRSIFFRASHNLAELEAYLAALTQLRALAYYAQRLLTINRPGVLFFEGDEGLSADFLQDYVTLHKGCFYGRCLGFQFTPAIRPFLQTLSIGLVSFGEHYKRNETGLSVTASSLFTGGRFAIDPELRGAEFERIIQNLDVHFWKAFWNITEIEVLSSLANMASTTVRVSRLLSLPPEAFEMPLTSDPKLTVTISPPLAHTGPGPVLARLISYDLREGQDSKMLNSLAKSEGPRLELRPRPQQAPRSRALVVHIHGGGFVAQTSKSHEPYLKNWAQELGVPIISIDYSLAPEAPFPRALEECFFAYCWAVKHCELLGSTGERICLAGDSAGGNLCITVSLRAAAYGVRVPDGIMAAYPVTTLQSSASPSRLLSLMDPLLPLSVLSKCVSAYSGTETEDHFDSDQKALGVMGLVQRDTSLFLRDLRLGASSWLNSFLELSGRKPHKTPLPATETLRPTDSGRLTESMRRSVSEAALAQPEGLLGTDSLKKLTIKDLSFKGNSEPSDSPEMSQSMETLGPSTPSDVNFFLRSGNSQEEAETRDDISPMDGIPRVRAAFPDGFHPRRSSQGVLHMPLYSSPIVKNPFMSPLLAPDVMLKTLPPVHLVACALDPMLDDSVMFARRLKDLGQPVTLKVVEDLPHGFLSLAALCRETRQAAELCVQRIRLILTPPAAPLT

recombinant rat HSL [2] = target: T1, recombinant rat HSL; assay: Determination of rate constants for binding and inactivation of HSL; format: biochemical; settings: fit to Eqn 2; no preincubation, 37 °C
Outline: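 Baculovirus/Sf9-expressed rat HSL, Ni-NTA purified. Inhibitor in PC/PI (3:1) liposomes with 500 μM triolein plus 3H-triolein; pH 7.4 buffer, 0.2% BSA. Enzyme added directly at 37 °C; samples every 3–5 min for 30 min, 3H-oleate extracted, scintillation counted. Activity–time data at several inhibitor concentrations fit to Eqn 1 (kobs, k−2); normalized activity fit to Eqn 2 (KI, k2).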

Structure (SMILES)	times more potent than the corresponding cis isomer (recombinant rat HSL [1])	other results
CCCCCCCCCCCCCCCCO[P@]1(=O)CC[C@@H]2COC(=O)C2=C(C)O1 (racemic) [Cyclipostin P Phosphonate 6a, (±)-(3R(S),5aR(S))-3-(hexadecyloxy)-1-methyl-4,5,5a,6-tetrahydrofuro[3,4-e][1,2]oxaphosphepin-8(3H)-one 3-oxide]		fold less potent than the other bicyclic phosphonate analogs (recombinant rat HSL [1]; vs about 400 nM): about 10 fold
CCCCCCCCCCCC[C@H]1CC[P@@](=O)(OC)OC(C)=C1C(=O)OC [10b]	2–6 times	
CCCCCCCCCCCCCCCC[C@H]1CC[P@@](=O)(OC)OC(C)=C1C(=O)OC [11b]	2–6 times	
CCCCCCCCCCCCCCCCCC[C@H]1CC[P@@](=O)(OC)OC(C)=C1C(=O)OC [12b]	2–6 times	
CCCCCCCCCCCCCCCCO[P@]1(=O)OC[C@@H]2COC(=O)C2=C(C)O1 [Cyclipostin P 4a]		k2 (forward rate constant for inactivation) (recombinant rat HSL [2]): 0.2 min⁻¹
CCCCCCCCCCCCCCCCO[P@]1(=O)OC[C@H]2COC(=O)C2=C(C)O1 [Cyclipostin P 4b]		fold weaker IC50 of the less potent diastereomer vs the more potent diastereomer (recombinant rat HSL [1]): 16 fold
